Screens from PubChem BioAssay.
KLK5 inh: blocks human kallikrein 5 protease activity; AID 873; inhibition, % at 5 µM; 210,000 tested, 0.59% active; Q9Y337; recombinant hK5, fluorogenic AMC substrate cleavage;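 active = inhibition of 40% or more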;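 also: 0% = enzyme controls without compound and 100% = no-enzyme blanks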
Calpain2 inh: blocks pig calpain II enzyme activity | purified calpain II, fluorogenic peptide substrate, 30 min | AID 1236 | inhibition, % at 16 µM | 220,000 tested, 0.37% active;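 active = inhibition above about 50%, limit read from the data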
FXIIa inh: blocks human coagulation factor XIIa protease activity | purified FXIIa, Boc-QGR-AMC fluorogenic substrate, 2 h | 220,000 tested, 0.3% active | inhibition, % at 5 µM; in the data active = inhibition above about 40%;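 also: 0% = enzyme with no compound and 100% = blank without enzyme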
Target sequence (P00748 20-372 limits assumed): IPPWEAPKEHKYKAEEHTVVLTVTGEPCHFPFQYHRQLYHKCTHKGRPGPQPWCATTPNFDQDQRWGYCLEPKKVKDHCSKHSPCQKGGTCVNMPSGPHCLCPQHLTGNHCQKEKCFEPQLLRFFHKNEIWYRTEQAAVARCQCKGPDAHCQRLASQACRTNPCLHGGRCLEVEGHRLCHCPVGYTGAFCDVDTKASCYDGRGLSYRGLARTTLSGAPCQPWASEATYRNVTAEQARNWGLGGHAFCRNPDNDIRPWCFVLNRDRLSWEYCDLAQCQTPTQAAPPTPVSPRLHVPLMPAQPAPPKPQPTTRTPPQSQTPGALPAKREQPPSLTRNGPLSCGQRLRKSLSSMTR
Target sequence (P00748 373-615 limits assumed): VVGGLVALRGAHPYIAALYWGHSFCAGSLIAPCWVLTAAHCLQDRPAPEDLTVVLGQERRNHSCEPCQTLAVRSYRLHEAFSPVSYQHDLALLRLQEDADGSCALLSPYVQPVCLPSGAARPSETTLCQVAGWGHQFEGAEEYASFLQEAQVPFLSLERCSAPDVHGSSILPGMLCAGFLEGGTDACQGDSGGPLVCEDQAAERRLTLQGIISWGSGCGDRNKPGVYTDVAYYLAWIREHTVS
thrombin 1536: inhibitors of human thrombin; alpha-thrombin, Boc-VPR-AMC fluorogenic substrate cleavage; inhibition, % at 5 µM; 220,000 tested, 0.26% active; AID 1046;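 active = inhibition at or above 40%; inactive = inhibition below 40%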;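 also: 0% = enzyme with no compound and 100% = wells without enzyme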
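System: Human alpha-thrombin protein | Medium: pH 7.5 Tris (50 mM) with NaCl 150 mM, Tween 20 0.05% | Times: Enzyme reaction carried out at room temperature | Detection: AMC fluorescence, 355/460 nm | Evaluation: Percent inhibition scaled between no-compound controls and no-enzyme blanks | Benchmarks: Enzyme without compound as high, wells lacking enzyme as low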
FXIa inh 1536: inhibitors of human coagulation factor XIa; purified FXIa, Boc-Glu-Ala-Arg-AMC fluorogenic substrate; inhibition, % at 5 µM; 220,000 tested, 0.14% active; P03951;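 active = inhibition of at least 40%; inactive = inhibition below 40%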;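 also: fluorescence of freed AMC excited at 355 nm; 0% = enzyme without compound and 100% = no enzyme blank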
Numbers without * were called inactive; i = inactive; · = no result shown. Most compounds without a hit are left out; they make up all but 1.4% or so of the library.

SMILES	KLK5 inh	Calpain2 inh	FXIIa inh	thrombin 1536	FXIa inh 1536
CC(C)(C)C(=O)N1NC(=Nc2ccccc2)SC1(C)C	34	16	40*	6	31
O=C1CS/C(=N/N=C/c2ccccc2)N1Cc1ccco1	2	17	6	1	13
CN(c1ccccc1C(=O)N1CCCC1)S(C)(=O)=O	3	4	-2	-5	-3
CCNc1ccc2c(Cl)cc(=O)oc2c1	-48	i	56*	0	31
N#Cc1nc(COc2ccc(F)cc2)oc1NCCN1CCOCC1	-26	14	-7	-15	-11
COc1ccc(S(=O)(=O)N(CCCN2CCCC2=O)Cc2cc3cc(C)c(C)cc3[nH]c2=O)cc1	86*	-22	10	29	1
O=C(NCCOC(=O)C1COc2ccccc2O1)C1COc2ccccc2O1 (centres undefined)	46*	31	0	25	5
Nc1nc(-c2ccco2)nn1C(=O)CCc1ccccc1	-11	-18	19	93*	0
CCCn1[nH]cc(SC)c(=O)c1=O	122*	12	16	17	6
Cc1cc(C)n2nc(C(=O)OCC(=O)c3c[nH]c4ccccc34)nc2n1	·	16	2	-13	-5
Cc1nn2c(CN(C(=O)CN3CCOCC3)c3ccccc3)nnc2c2ccccc12	30	26	42*	10	26
c1ccc(COc2ccccc2CNC23CC4CC(CC(C4)C2)C3)cc1	-11	-14	-2	0	-6
COc1ccc2c(c1)C(=O)CC(O)(C(F)F)O2 (centres undefined)	-1	51*	2	-5	0
O=[N+]([O-])c1ccc(Oc2cccc(F)c2)c2ccncc12	7	51*	14	3	3
O=C(NCc1cccnc1)C1CCC(CNS(=O)(=O)c2cccc3nsnc23)CC1 (centres undefined)	2	26	5	0	2
CCOC(=O)C1=C(Nc2ccccc2)CC(C)(O)C(C(=O)OCC)C1c1ccc(Cl)cc1 (centres undefined)	-1	34	4	-4	-2
COc1ccc(N2C(=O)N(Cc3ccccc3F)c3ccccc3S2(=O)=O)cc1	20	58*	25	3	40
O=c1c2c(-c3ccccc3)csc2ncn1/N=C/c1ccc(O)c([N+](=O)[O-])c1	·	56*	14	6	7
CCc1ccc(NC(=O)CCn2cccc2)cc1	15	-53	14	11	41*
Cc1ccc(C(=O)Cn2nc(C)c([N+](=O)[O-])c2C)c(C)c1	4	27	12	-4	-2
Cc1cc(-c2n[nH]c(=S)n2/N=C/c2cc([N+](=O)[O-])ccc2Cl)n[nH]1	47*	20	15	33	8
Cc1ccc(C(=O)N/C(=C\c2ccc(Cl)cc2)C(=O)NCC2CCCO2)cc1 (centres undefined)	-9	0	10	0	4
Cc1ccc(NC2=C/C(=N/S(=O)(=O)c3cccs3)c3ccccc3C2=O)cc1C	-11	50*	5	-2	-4
Cc1ccc(S(=O)(=O)Nc2ccc(S(=O)(=O)Nc3cc(C)nc(C)n3)cc2)cc1	-1	-6	8	·	1
COc1cc(=O)n2c(n1)SCCC2	-22	-2	16	2	2
SMILES	KLK5 inh	Calpain2 inh	FXIIa inh	thrombin 1536	FXIa inh 1536
Cc1cc(NS(=O)(=O)c2ccc(N3C(=O)C4C5C=CC(C5)C4C3=O)cc2)nc(C)n1 (centres undefined)	-10	-8	4	0	67*
O=C(COC(=O)c1ccncc1)Nc1cc(Cl)c(Cl)cc1Cl	-9	-13	10	1	0
Cc1ccc(-c2c[n+](CC(=O)Nc3nc(-c4ccc(F)cc4)cs3)c3n2CCC3)cc1	49*	30	27	21	6
Cc1csc(NC(=O)CSc2nsc(SCC(=O)Nc3nc(C)cs3)c2C#N)n1	2	7	4	-6	9
CC12C=CC3(O1)C(C(=O)N(c1cccnc1)C3C(=O)NC1CCCCC1)C2C(=O)Nc1ccccc1 (centres undefined)	72*	6	24	11	2
CC(C)(C)c1ccc(C(=O)Nc2ccc(NC(=O)c3ccco3)cc2)cc1	99*	-152	11	0	11
S=c1[nH]nc(COc2ccc(Cl)cc2)n1C1CCCCC1	-9	32	12	2	7
COc1cc(SSc2cc(OC)cc([N+](=O)[O-])c2N)c(N)c([N+](=O)[O-])c1	4	-2	11	4	5
COc1ccc(CNc2nc3c(c(=O)n(Cc4ccc(Cl)cc4)c(=O)n3C)n2C)cc1	-7	84*	15	1	5
C/C(=N\NC(=O)c1cccc(N/N=C(\C)c2ccccc2)c1)c1ccccc1	29	-28	63*	27	19
CC(NC(=O)C12CC3(C)CC(C)(CC(C)(C3)C1)C2)C(=O)O (centres undefined)	-6	-26	2	2	-2
CC(C)(C)C1C=C(Sc2ccccc2)C(=O)O1 (centres undefined)	-4	2	10	1	5
COc1ccc(-c2cn(-c3ccc(C)cc3C)c(=O)[nH]2)cc1OC	49*	39	35	15	30
O=C(NCc1ccco1)c1ccc2c(c1)CCO2	53*	9	52*	32	10
COc1cc2c(cc1NC(=S)NC(=O)/C=C/c1ccc(OC)c(OC)c1)oc1ccccc12	-21	29	2	-12	6
Cn1nc(C(=O)OCc2ccc(Br)cc2F)c2ccccc2c1=O	21	36	9	3	13
NS(=O)(=O)c1ccc(Cl)cc1[N+](=O)[O-]	17	3	46*	22	41*
O=C(/C=C/c1ccccc1)OCc1cnc(Cl)s1	-5	-29	3	1	-6
O=C1NN=C(c2ccc(Cl)cc2)CC1c1cccc(Br)c1 (centres undefined)	-6	54*	2	3	-3
C=C(C)CNC(=S)N/N=C(\C)c1cccc(NC(C)=O)c1	75*	17	34	11	49*
COc1ccc(OC)c(C2=NOC(C(=O)Nc3cc(C)on3)C2)c1 (centres undefined)	-2	16	-1	-19	-2
CC1CC(C)(C)NC(=S)N1CCC(=O)N1CCc2ccccc21 (centres undefined)	-1	-17	8	-2	-3
CCOC(=O)N1CCC(Nc2ncnc3c2cnn3-c2ccc(C)cc2C)CC1	44*	6	17	17	15
O=C(NC1CCCC1)C1CCCN1S(=O)(=O)c1cccc2cccnc12 (centres undefined)	1	-19	20	-1	7
Fc1ccc(Cn2cccc2C2=NC(c3ccccc3)CO2)cc1 (centres undefined)	-8	43	3	-10	-2
COc1cc(NC(=O)c2cc3nc(C4CC4)cc(C(F)(F)F)n3n2)c(OC)cc1Cl	4	-119	46*	0	12
O=C(/C=C/c1ccco1)Nc1cccc(S(=O)(=O)N2CCOCC2)c1	-6	14	1	-10	-5
Cn1c(=O)c2c(nc(SCCN3CCOCC3)n2Cc2ccc(F)cc2)n(C)c1=O	52*	7	6	10	16
